Screening data as filed in PubChem BioAssay.
Rtt109 Vps75: C. albicans Rtt109 histone acetyltransferase inhibition. Q5AAJ8. purified Rtt109/Vps75, ThioGlo CoA-SH fluorescence, 4 h. inhibition, % at 34.9 µM. actives 0.16% (n = 330,000). AID 540336;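 active = inhibition of at least 50% in every replicate; inconclusive = best replicate reaches 50% inhibition but some replicates fall short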
Target sequence (Q5AAJ8 whole entry, looked up): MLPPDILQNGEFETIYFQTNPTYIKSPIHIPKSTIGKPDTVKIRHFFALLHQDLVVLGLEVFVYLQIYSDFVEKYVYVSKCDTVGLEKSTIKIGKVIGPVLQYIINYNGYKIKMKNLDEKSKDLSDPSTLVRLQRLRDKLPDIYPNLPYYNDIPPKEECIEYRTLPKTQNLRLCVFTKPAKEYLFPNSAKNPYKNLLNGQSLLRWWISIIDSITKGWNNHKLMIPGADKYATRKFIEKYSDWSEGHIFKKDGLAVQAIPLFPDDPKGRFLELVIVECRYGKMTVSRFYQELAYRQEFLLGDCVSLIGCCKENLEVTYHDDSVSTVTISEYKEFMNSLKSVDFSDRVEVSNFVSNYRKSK
S100A4 inh HTS: blocks human S100A4 binding to myosin IIA peptide. P26447. S100A4/TAMRA-MyoIIA peptide fluorescence polarization. inhibition, % at 10.7 µM. actives 0.14% (n = 360,000);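 active = mean inhibition of at least 70% across replicates, with every replicate also reaching that level; inconclusive = mean inhibition reaches 70% but some replicates fall short; inactive = mean inhibition below 70%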
Target sequence (P26447 whole entry, looked up): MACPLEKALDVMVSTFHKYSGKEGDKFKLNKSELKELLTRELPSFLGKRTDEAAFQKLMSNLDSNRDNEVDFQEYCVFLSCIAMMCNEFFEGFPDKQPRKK
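Material: S100A4 monomer protein | Medium: HEPES pH 7.2 with CaCl2, KCl, NaCl, DTT, Triton | Reagent: Labelled myosin peptide probe, 5 nM | Doses: One dose per compound | Times: 5 min incubation before reading | Benchmarks: Neutral control DMSO, positive control TFP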
PGC1a acetyl inh: PGC1a acetylation modulation, inhibitor mode. U2OS PGC1a acetylation, AlphaScreen anti-acetyl-lysine; with virally co-expressed GCN5 acetyltransferase. actives 0.17% (n = 350,000). inhibition, % at 15.6 µM. AID 651687;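 active = every replicate shows inhibition of at least 40%; inconclusive = mean inhibition at least 40% but some replicate below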;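 also: 0% = neutral control wells and 100% = positive control wells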
ERAP1 inh: ERAP1 (human) enzyme inhibition | actives 0.15% (n = 340,000) | AID 652197 | inhibition, % at 10.7 µM | Q9NZ08 | recombinant ERAP1, Leu-AMC fluorescence, 60 min;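 active = mean replicate inhibition of at least 30%, or all replicates individually reaching that 30% level; inactive = mean below 30% and not every replicate reaching it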;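 also: 0% = neutral control wells and 100% = L-leucinethiol positive control wells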
C2C12 statin: suppression of simvastatin myotoxicity. C2C12 myotubes + simvastatin, ATP luminescence, 48 h; scaled: DMSO 0, geranylgeraniol control 100. rescue of ATP level, % at 7.49 µM. actives 0.78% (n = 330,000);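 active = mean ATP rescue above about 67%, or every replicate alone reaching that limit, limit read from the data, passing the limit was not always enough; inconclusive = no clear call, values can overlap the other calls; inactive = mean under the limit and some replicate under it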;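 also: myotubes were challenged with 10 µM simvastatin during compound exposure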
Starred values were filed as active, the others as inactive; ? = inconclusive; / = no result shown. Compounds with a hit are over-represented: about 0.98% of the library has one in this group of screens.

SMILES | Rtt109 Vps75 | S100A4 inh HTS | PGC1a acetyl inh | ERAP1 inh | C2C12 statin
O=C(CC1CC1)Nc1ccc2c(c1)[C@H]1C[C@@H](CC(=O)N3CCc4ccccc4C3)O[C@@H](CO)[C@H]1O2 | / | -12 | -8 | -3 | -3
C/C=C/c1ccc([C@@H]2[C@H](CO)N(C(=O)CC)C23CN(S(C)(=O)=O)C3)cc1 | / | -4 | 3 | 1 | /
COc1ccc(S(=O)(=O)Nc2ccc3c(c2)[C@H]2C[C@H](CC(=O)O)O[C@@H](CO)[C@H]2O3)cc1 | / | 6 | 0 | 0 | -2
C[C@H]1CN([C@@H](C)CO)C(=O)c2cc(-c3ccc(C(=O)N(C)C)cc3)cnc2O[C@H]1CN(C)C(=O)c1ccncc1 | / | 0 | 7 | 1 | 4
CCN(CC)C(=O)c1ccc(/C=C/c2c[nH]c3ccccc23)[n+](C)c1 | 3 | / | / | / | -73
CCNc1nc(OC)nc(SCC(N)=O)n1 | -9 | / | 0 | / | 69*
O=C(Nc1ccccc1F)NC1CCN(Cc2nnnn2Cc2ccc(F)cc2)CC1 | 5 | / | / | / | 1
Cc1noc(N)c1C(=O)Nc1ccc(F)c(Cl)c1 | 3 | / | -2 | / | 130*
COc1cc(Cl)c(C)cc1NC(=O)COC(=O)c1cnc(C)cn1 | 10 | / | 7 | / | 95*
COc1ccc(C#Cc2ccc3c(c2)[C@@H]2[C@@H](CCN2C(=O)C2CCCCC2)[C@@H](CO)N3)cc1 | / | / | 3 | / | 30
C[C@H](CO)N1C[C@H](C)[C@H](CN(C)S(=O)(=O)c2cn(C)cn2)Oc2ccc(NC(=O)C3CC3)cc2C1=O | / | 6 | 11 | -2 | -6
Cc1[nH]n(-c2ccccc2)c(=O)c1C=NC1CCCCC1 | 59* | -7 | -4 | 0 | 1
COc1ccccc1N(C(=O)c1snc(C(N)=O)c1N)C(C(=O)NC1CCCCC1)c1cccc(OC)c1OC (stereo not drawn) | 53* | 4 | / | -1 | 8
O=S(=O)(N[C@@H]1CC[C@H](CCNS(=O)(=O)c2ccccc2Cl)O[C@@H]1CO)c1ccccc1 | / | -4 | -3 | 0 | -2
CCC(=O)N[C@@H]1CC[C@H](CCNC(=O)Nc2ccc(F)cc2)O[C@H]1CO | / | 5 | 4 | -2 | 0
COc1ccc(-n2nc3cc(N)c(Br)cc3n2)cc1 | 4 | -7 | 2 | -3 | 12
COc1ccc(CN=CC2=C(O)CNC2=O)cc1OC | -8 | / | 8 | / | 94*
O=C(C[C@@H]1CC[C@@H]2[C@H](COC[C@@H](O)CN2C(=O)Nc2cccc(Cl)c2)O1)N1CCCCC1 | / | -1 | 11 | -4 | 15
O=C(c1ccc([N+](=O)[O-])o1)N1CCN(c2nc3ccc(F)cc3s2)CC1 | -5 | 11 | -5 | 1 | 68*
Cn1c(=O)c([N+](=O)[O-])c(NCc2ccccc2)c2ccccc21 | 10 | / | 5 | / | 122*
CO[C@H]1CC[C@@H]2CCN(C)C(=O)C[C@@H](c3ccccc3)CN(C)C(=O)c3cc(C#N)ccc3OC[C@@H]1O2 | / | -12 | / | 0 | 14
COCC(COCCCNC(=O)Nc1ccc(Br)cc1)OC (stereo not drawn) | 11 | / | -1 | / | 108*
C[C@@H]1CN([C@@H](C)CO)S(=O)(=O)c2ccc(-c3cccc(C(=O)N(C)C)c3)cc2O[C@H]1CN(C)C(=O)Cc1ccccn1 | / | -6 | 7 | 2 | 5
CCNC(=O)C[C@@H]1CC[C@@H](NS(=O)(=O)c2ccc(C)cc2)[C@@H](CO)O1 | / | 2 | 8 | -1 | -3
Cc1ccc(-c2[nH][nH]c(=O)c(=O)c2N=Nc2ccccc2)cc1 | -13 | -9 | 0 | / | 211*
SMILES | Rtt109 Vps75 | S100A4 inh HTS | PGC1a acetyl inh | ERAP1 inh | C2C12 statin
COCCOc1cc(-n2ccnc2SC)c(Cl)cc1Cl | -8 | / | 5 | / | 92*
O=C1CNC[C@H]2[C@@H](c3ccc(C#CC4CCCC4)cc3)[C@@H](CO)N12 | / | 88* | -9 | 0 | /
Cc1ccccc1S(=O)(=O)N1CC(=O)N2[C@H](C1)[C@H](c1ccc(C#CC3CC3)cc1)[C@@H]2CO | / | -1 | 4 | 0 | /
O=S(=O)(c1ccccc1)N1CC[C@@H]2[C@H](CO)Nc3ccc(C#CC4CCCCC4)cc3[C@@H]21 | / | -22 | / | 0 | /
CCCCc1ccc(S(=O)(=O)NCCc2ccncc2)cc1 | 7 | / | -14 | / | 126*
O=C1CN(C(=O)COC(=O)CCSc2ccccc2Cl)c2ccccc2N1 | -15 | 0 | 5 | 0 | 106*
O=S(=O)(c1ccccc1)c1nc(-c2ccco2)oc1N1CCCCCC1 | -16 | / | / | / | 105*
COc1ccc(Cl)cc1NC(=O)C(C)Sc1nncn1C (stereo not drawn) | -2 | / | 4 | / | 131*
Cc1ccc(C(=O)N2CCSCC2)cc1 | -3 | -4 | -28 | 1 | 103*
CCCNC(=O)N1C[C@H]2[C@@H](c3ccccc31)[C@@H](CO)N2C(=O)c1ccncc1 | / | 2 | 4 | -1 | -8
COc1cccc(OC)c1C(=O)N1CCN(S(=O)(=O)c2ccc(C)cc2)CC1 | 14 | / | -5 | / | 126*
C[C@H](NC(=O)C[C@H]1CC[C@H]2[C@@H](COC[C@H](O)CN2C(=O)Nc2ccccc2)O1)c1ccccc1 | / | 3 | -2 | 43* | 0
CNC[C@H]1Oc2cc(C#CC3(O)CCCC3)ccc2S(=O)(=O)N([C@H](C)CO)C[C@@H]1C | / | -16 | -11 | 0 | -4
COc1ccc(S(=O)(=O)N(C)C[C@@H]2Oc3ncc(Br)cc3C(=O)N([C@H](C)CO)C[C@@H]2C)cc1 | / | 1 | -3 | 0 | 5
CC(C)[C@@H](C)NC(=O)N(C)C[C@H]1OCc2ccccc2-c2ccccc2C(=O)N([C@H](C)CO)C[C@@H]1C | / | 14 | 23 | 0 | -24
CCc1cccc(NC(=O)c2ccc(CNc3c(N4CCCC4)c(=O)c3=O)cc2)c1 | -7 | 1 | -5 | / | 100*
O=C(O)CSCC(=O)Nc1cc(C(F)(F)F)ccc1Cl | 66* | / | -3 | / | 15
C[C@@H]1CN([C@@H](C)CO)C(=O)c2cc(NC(=O)Nc3cccc4ccccc34)ccc2O[C@@H](C)CCCCO[C@H]1CN(C)Cc1ccc2c(c1)OCO2 | / | / | -5 | / | -176
O=C(Nc1ccc(S(=O)(=O)N2CCC(C(=O)NC3CCCCC3)CC2)cc1)c1ccco1 | -6 | / | -8 | / | 179*
O=C(C[C@@H]1C[C@@H]2c3cc(NC(=O)C4CCC4)ccc3O[C@@H]2[C@@H](CO)O1)NCc1cccnc1 | / | 4 | -22 | -1 | 6
COC(=O)CC1(C(=O)OC)Oc2ccccc2C(=O)N1c1ccc(F)cc1F (stereo not drawn) | 57* | 2 | 7 | 1 | /
COc1ccc(C=C2SC(=S)N(CCCC(=O)Nc3ccc(C(=O)O)c(O)c3)C2=O)cc1OC | / | 3 | 6 | 35* | 13
Cc1ccc(Sc2c([N+](=O)[O-])c(=O)n(C)c3ccccc23)cc1 | -4 | -8 | / | 2 | 90*
CCCNC(=O)N1C[C@H](O)COC[C@@H]2O[C@H](CC(=O)NCCCN3CCOCC3)CC[C@H]21 | / | 13 | -1 | -4 | -18
COc1ccc(-c2cc(=O)oc3cc(OC(C)C(=O)NC(Cc4c[nH]c5ccc(O)cc45)C(=O)O)ccc23)cc1 (stereo not drawn) | -9 | 1 | -3 | 31* | -5
CCOC(=O)C(CC)n1cnc2c(nnn2-c2ccc(OC)cc2)c1=O (stereo not drawn) | -6 | / | 0 | / | 98*
